The list is not random: actives were taken first. Their share in the collection is about 12%.
Lmaj promast: Leishmania major promastigote growth inhibition, primary screen | Leishmania major promastigotes, resazurin fluorescence viability | inhibition, % at 10 µM | hit rate 9% among 200,000; in the data active means inhibition above about 50%;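 further: promastigotes grown with compound for 44 hours at 28 °C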
CHOP inh: inhibitors of CHOP promoter induction, primary screen, cell-based, unfolded protein response, luciferase reporter; AID 2732, 2010; inhibition, % at 10 µM; CHO-K1 CHOP-promoter luciferase, tunicamycin-induced, 15-18 h; hit rate 3.8% among 220,000;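 active means compounds that reduced the stress-induced luciferase reporter signal by more than about 70% of percent inhibition, limit read from the data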;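 further: 0% = tunicamycin plus vehicle and 100% = wells without tunicamycin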
bCat nuc transl: modulators of beta-catenin nuclear translocation, primary screen, imaging, HeLa cells, immunofluorescence, high-content; hit rate 0.3% among 190,000; nuclear translocation activity, % at 5 µM; AID 1665, 2009;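 active means nuclear translocation activity above 50% at 5 µM, with a well cell count of 50 or more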;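 further: per-cell ratio of nuclear to cytoplasmic median beta-catenin stain intensity; plate controls were DMSO negative control for no effect and GSK-3 inhibitor IX positive control for full effect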
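Technique: fluorescence imaging of beta-catenin antibody stain plus DAPI / Material: human HeLa cell line / Incubation: compound treatment 24 h, 37°C, 5% CO2 / Read-out basis: % activation of per-cell nuclear versus cytoplasmic median beta-catenin signal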
Dynein cargo inh: inhibitors of GR-EGFP nuclear translocation, primary screen, dynein cargo transport inhibitor project, imaging, high-content, 3617.4 mouse cells. AID 1381, 2008. z-score, hits read low. test concentration mostly 20 µM; stimulated with dexamethasone, 1 µM; active compounds read low. hit rate 0.47% among 220,000;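 active means plate z-score of nuclear minus cytoplasmic receptor signal below a set negative limit, without overly bright fluorescence or cell loss, cut at about -3.5 in these data, passing the limit was not always enough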;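 further: z-score of nuclear minus cytoplasmic ring GR-EGFP intensity difference per well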
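medium = tetracycline-free induction medium containing charcoal-stripped FBS | also added = 1.0 µM final dexamethasone stimulus | schedule = 48 h induction, 1 h compound, 30 min dex at 37 °C | technique = fixed, Hoechst-stained cells imaged at 10x for EGFP | measure = GR-EGFP nuclear translocation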
MT stabilizer: microtubule stabilizers in HeLa cells, primary screen, imaging, high-content imaging. hit rate 0.83% among 200,000. HeLa tubulin immunostaining HCS, 24 h; share of cells brighter than vehicle mean+2SD. % tubulin-high responders, % at 10 µM. AID 2205, 2009;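 active means plate Z-score above 3 for both tubulin-high and condensed-nucleus cell shares, with cell loss under 80%, at 10 µM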;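 further: anti alpha tubulin signal scored within the nucleus-defined area of each cell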
Autophagy HCS: autophagy modulators in MEF cells, primary screen, imaging, high-content, MEF GFP-LC3; MEF GFP-LC3 puncta imaging; test concentration mostly 10 µM; calls only at 10 µM (by protocol); hit rate 0.98% among 190,000;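 active means percentage of spot-positive cells more than 3 SD above its plate mean, without a fluorescence outlier flag or 80% toxicity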;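 further: spot-positive cell cutoff set from DMSO-treated cells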
Starred values were filed as active, the others as inactive.

`Cc1cc(CNC(=O)C(C)Cc2ccccc2)nn1C` (centres undefined) gave Lmaj promast -2, CHOP inh 7, Dynein cargo inh 1.2, MT stabilizer 3 and Autophagy HCS inactive.
Screening COc1ccc(-c2cn3cc(C(F)(F)F)cc(Cl)c3n2)cc1 returned Lmaj promast 19, CHOP inh 13, bCat nuc transl 6, Dynein cargo inh -0.67, MT stabilizer 16* and Autophagy HCS inactive.
For C=CCNc1nc(-c2ccccn2)nnc1-c1ccccc1 the results were Lmaj promast 100*, CHOP inh 40, Dynein cargo inh 0.27, MT stabilizer 5 and Autophagy HCS inactive.
For CCOCCSc1nc2c(c(=O)[nH]c(=O)n2C)n1CCCc1ccccc1 the results were Lmaj promast 5, CHOP inh -7, bCat nuc transl -3, Dynein cargo inh 0.7, MT stabilizer 5 and Autophagy HCS inactive.
For CN1CCc2c(sc3c2C(=O)NC(c2ccc(-c4cccc(Cl)c4)o2)N3)C1 (centres undefined) the results were Lmaj promast 68*, CHOP inh 1, bCat nuc transl 0, Dynein cargo inh 0.93, MT stabilizer 3 and Autophagy HCS inactive.
For Cc1ccc(-c2cc(-c3cccc(F)c3)n[nH]2)c(O)c1 the results were Lmaj promast 24, CHOP inh -59, bCat nuc transl 0, Dynein cargo inh -0.36, MT stabilizer 3 and Autophagy HCS inactive.
O=S(=O)(Nc1nc2ccccc2nc1N1CCc2ccccc2C1)c1ccc(Br)cc1 was read as Lmaj promast 13, CHOP inh 18, bCat nuc transl -2, Dynein cargo inh 1.7, MT stabilizer 3 and Autophagy HCS inactive.
For COc1ccc(N(CC(=O)NCCC2=CCCCC2)S(=O)(=O)c2ccccc2)cc1OC the results were Lmaj promast 73*, CHOP inh 25, bCat nuc transl 0, Dynein cargo inh -0.45, MT stabilizer 5 and Autophagy HCS inactive.
For CC(C)n1cc(/C=N\NC(=O)c2cc3c(ccc4ccccc43)o2)c2ccccc21 the results were Lmaj promast 97*, CHOP inh 19, bCat nuc transl -2, Dynein cargo inh -0.22, MT stabilizer 8 and Autophagy HCS inactive.
For N#Cc1nc(Cc2cccc3ccccc23)oc1NCCCn1ccnc1 the results were Lmaj promast 59*, CHOP inh 10, bCat nuc transl 0, Dynein cargo inh -0.52, MT stabilizer 6 and Autophagy HCS inactive.
Screening CCCc1nc2ccccc2n1CCc1ccccc1 returned Lmaj promast 48, CHOP inh -1, bCat nuc transl -2, Dynein cargo inh 3.2, MT stabilizer 3 and Autophagy HCS inactive.
Screening CCc1ccc(CN(C)C(=O)CCc2nnc(Cc3cccc(C)c3)o2)nc1 returned Lmaj promast 1, CHOP inh -1, bCat nuc transl -1, Dynein cargo inh 0.23 and Autophagy HCS inactive.
`COc1ccc(C)cc1NC(=O)c1cc2ccccc2o1` gave Lmaj promast 7, CHOP inh 71*, bCat nuc transl 5, Dynein cargo inh -0.84, MT stabilizer 5 and Autophagy HCS inactive.
For CCOC(=O)C1(Cc2cccc(F)c2)CCN(C(=O)c2cnc(C)cn2)CC1 the results were Lmaj promast -5, CHOP inh -5, bCat nuc transl 0, Dynein cargo inh 0.29, MT stabilizer 2 and Autophagy HCS inactive.
For Cc1cc(C)nc(Sc2ccc([N+](=O)[O-])cc2[N+](=O)[O-])n1 the results were Lmaj promast 87*, CHOP inh -9, bCat nuc transl 0, Dynein cargo inh 2.5, MT stabilizer 5 and Autophagy HCS inactive.
`Cc1nn(C)c(Cl)c1CN1CCC(CO)(CCOc2ccccc2)CC1` gave Lmaj promast 72*, CHOP inh 4, bCat nuc transl -1, Dynein cargo inh -0.83, MT stabilizer 2 and Autophagy HCS inactive.
For Cc1c(Cl)cccc1NC(=O)NC1CCCCC1 the results were Lmaj promast -2, CHOP inh 78*, bCat nuc transl -2, Dynein cargo inh -0.44, MT stabilizer 3 and Autophagy HCS inactive.
For COc1cccc(-c2nc(Oc3cc(C)cc(C)c3)c3ccccc3n2)c1O the results were Lmaj promast 1, CHOP inh 42, bCat nuc transl 0, Dynein cargo inh 0.23, MT stabilizer 6 and Autophagy HCS active.
Screening Oc1ccc(N2CCN(c3ncnc4sc(-c5ccccc5)cc34)CC2)cc1 returned Lmaj promast 62*, CHOP inh 36, bCat nuc transl 3, Dynein cargo inh -0.6, MT stabilizer 4 and Autophagy HCS inactive.
CCOc1cc(NC(=O)c2ccccc2C)c(OCC)cc1NC(=O)C1=Cc2ccccc2OC1 was read as Lmaj promast -6, CHOP inh 69, bCat nuc transl 2, Dynein cargo inh 0.72, MT stabilizer 6 and Autophagy HCS inactive.
`COCCn1cc(C(=O)c2cc(Br)ccc2O)cc(C#N)c1=O` gave Lmaj promast 10, CHOP inh 6, bCat nuc transl 0, Dynein cargo inh 0.83, MT stabilizer 5 and Autophagy HCS inactive.
`CCOC(=O)c1c(C)oc2ccc(NS(=O)(=O)c3ccc4c5c(cccc35)C(=O)N4)cc12` gave Lmaj promast 91*, CHOP inh 15, bCat nuc transl -2, Dynein cargo inh 1.4, MT stabilizer 6 and Autophagy HCS inactive.
Screening CCOc1ccc(NC(=O)COC(=O)c2ccc3c(c2)C(=O)N(CCc2ccccc2)C3=O)cc1 returned Lmaj promast 1, CHOP inh 27, bCat nuc transl -1, Dynein cargo inh 2.5, MT stabilizer 4 and Autophagy HCS inactive.
Screening OC(COc1ccc2cc(Br)ccc2c1)CN1CCCC1 (centres undefined) returned Lmaj promast 100*, CHOP inh 5, Dynein cargo inh 3.7, MT stabilizer 3 and Autophagy HCS inactive.
NS(=O)(=O)c1ccc(CCNC(=O)c2cc(-c3cc(Cl)ccc3O)n[nH]2)cc1 was read as CHOP inh -4, bCat nuc transl -3 and Dynein cargo inh 0.15.
For COc1ccc(-n2c(-c3ccc(Br)cc3)c[n+]3c2CCc2ccccc2-3)cc1 the results were Lmaj promast 100*, CHOP inh 35, bCat nuc transl -1, Dynein cargo inh -0.11, MT stabilizer 2 and Autophagy HCS inactive.
CCOc1ccc(OC(=O)C(CCS(C)(=O)=O)N2C(=O)c3ccccc3C2=O)cc1 (centres undefined) was read as Lmaj promast 72*, CHOP inh -7, Dynein cargo inh 0.75, MT stabilizer 1 and Autophagy HCS inactive.
Nc1nnc(SCC(=O)c2ccc3c(c2)NC(=O)CO3)s1 was read as Lmaj promast 19, CHOP inh 8, bCat nuc transl 0, Dynein cargo inh 0.27, MT stabilizer 2 and Autophagy HCS inactive.

High-throughput results as filed in PubChem.
